Reference: ChEMBL document CHEMBL1921724, “In search of a cytostatic agent derived from the alkaloid lycorine: synthesis and growth inhibitory properties of lycorine derivatives” (Bioorg Med Chem, 2011)

What was measured:
SK-MEL-28 = test: Growth inhibition of pro-apoptotic stimuli-resistant human SK-MEL-28 cells after 72 hrs by MTT assay; format: functional; details: SK-MEL-28, 72 h
How it was run: (§1)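 Cells seeded at 10,000 to 40,000 cells/mL depending on cell type and allowed to attach for 24 h. They were then cultured 72 h with or without compound (untreated control). Living cells were measured by MTT reduction to formazan, read at 570 nm against a 630 nm reference. GI50 was derived from the growth levels.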

T98G = test: Growth inhibition of pro-apoptotic stimuli-resistant human T98G cells after 72 hrs by MTT assay; format: functional; how it was run: as §1
A549 = test: Growth inhibition of pro-apoptotic stimuli-resistant human A549 cells after 72 hrs by MTT assay; format: functional; details: A549, 72 h; how it was run: as §1
PC-3 = test: Growth inhibition of human PC3 cells after 72 hrs by MTT assay; format: functional; details: PC-3, 72 h
[1] = Growth inhibition of pro-apoptotic stimuli-resistant human U373 cells after 72 hrs by MTT assay; format: functional, U-373MG ATCC; details: U373 MG; how it was run: as §1
MCF7 = test: Growth inhibition of human MCF7 cells after 72 hrs by MTT assay; format: functional; details: MCF7, 72 h
[2] = Growth inhibition of pro-apoptotic stimuli-sensitive human Hs683 cells after 72 hrs by MTT assay; format: functional; details: Hs 683, 72 h; how it was run: as §1
[3] = Chemical stability of the compound at pH 5 to 7.4; format: physicochemical; details: buffer
B16-F10 = test: Growth inhibition of pro-apoptotic stimuli-sensitive mouse B16F10 cells after 72 hrs by MTT assay; format: functional; details: B16-F10, 72 h; how it was run: as §1
[4] = Ratio of lycorine GI50 to compound GI50 for pro-apoptotic stimuli-resistant human U373 cells after 72 hrs by MTT assay; format: functional, U-373MG ATCC

GI50 (SK-MEL-28) | GI50 (A549) | GI50 (PC-3) | GI50 (MCF7) | Stability [3] | GI50 (B16-F10) | SMILES | GI50 (T98G) | GI50 [1] | GI50 [2] | RatioGI50 [4]
30 µM | 14 µM | 22 µM | 30 µM | 3 days | 21 µM | CCCCCCCC/C=C\CCCCCCCC(=O)O[C@H]1[C@H]2c3cc4c(cc3CN3CCC(=C[C@@H]1O)[C@H]23)OCO4 | 0.8 µM | 4 µM | 14 µM | –
25 µM | 15 µM | 19 µM | 21 µM | 3 days | 18 µM | CC/C=C\C/C=C\C/C=C\C/C=C\C/C=C\C/C=C\CCC(=O)O[C@H]1[C@H]2c3cc4c(cc3CN3CCC(=C[C@@H]1O)[C@H]23)OCO4 | 3 µM | 8 µM | 20 µM | –
6 µM | 4 µM | 1 µM | 0.2 µM | – | 4 µM | C=CCO[C@H]1[C@H]2c3cc4c(cc3CN3CCC(=C[C@@H]1OCC=C)[C@H]23)OCO4 [DIALLYLLYCORINE] | 4 µM | 0.03 µM | 2 µM | 100
